Source: publication PMC9662946 (Clinical Cancer Research, 2022)
Entries after “also recorded” stand apart in the source; their conditions may differ.

Key:
[1] = system: patients with advanced solid tumors; experiment: Phase I safety and tolerability: AEs, SAEs, DLTs; assay type: in vivo, human
[2] = Plasma pharmacokinetics of AZD8186 and metabolite M1; assay type: in vivo, human; details: for Effect of the combination partner on the PK of AZD8186 (Cmax, AUC): drug–drug interaction analysis versus AZD8186 monotherapy
[3] = system: pAKT (S473), pAKT (T308), pGSK3β; experiment: PD biomarkers of PI3Kβ inhibition in platelet-rich plasma; assay type: in vivo, human; details: pooled 60-mg and 120-mg BID monotherapy cohorts
pAKT (S473) and pPRAS40 = experiment: IHC of paired tumor biopsies; assay type: in vivo, human; details: six patients, 120-mg BID monotherapy dose expansion
Outline: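 Paired fresh biopsies from patients with PTEN-deficient/mutated mCRPC or TNBC, taken at screening and in week 2 after ≥3 consecutive dosing days (preferably 2–4 h post-dose; days 11 or 12 on 5:2, days 11–14 continuous). IHC for pAKT (S473) and pPRAS40 on three non-consecutive sections. Digital image analysis scored membranous pAKT and cytosolic pPRAS40 intensity as H-scores, with percent change from baseline.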

advanced solid tumors = experiment: Tumor response by RECIST 1.1; assay type: in vivo, human
Outline: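 Imaging at baseline and every 6 weeks (every 12 weeks for mCRPC) until discontinuation or consent withdrawal. Patients with measurable disease were classed as complete response, partial response, stable disease or progressive disease under RECIST 1.1. Results were summarised descriptively, with percent change from baseline in target lesions.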

PI3Kβ = details: cited from earlier work
[4] = combined with AZD8186, dose expansion
[5] = combined with AZD8186, dose finding
[6] = non-prostate cancer, dose finding

## CC(=O)O[C@H]1CC[C@@]2(C)C(=CC[C@@H]3[C@@H]2CC[C@]2(C)C(c4cccnc4)=CC[C@@H]32)C1 [Abiraterone acetate, abiraterone acetate, reference compound]
[1]; [4]
  Dose interruption of the combination partner, patients: 72.2%
  Dose reduction of the combination partner, patients: 33.3%
[1]; [5]
  Dose interruption of the combination partner, patients: 56.3%
  Dose reduction of the combination partner, patients: 18.8%
[2]
  Effect of the combination partner on the PK of AZD8186 (Cmax, AUC): little or no effect

## C[C@@H](Nc1cc(F)cc(F)c1)c1cc(C(=O)N(C)C)cc2c(=O)cc(N3CCOCC3)oc12 [AZD8186, (R)-8-(1-(3,5-difluorophenylamino)ethyl)-N,N-dimethyl-2-morpholino-4-oxo-4H-chromene-6-carboxamide]
[1]; dose expansion
  Any AE: 19 (95.0) n (%)
  Any AE causally related to AZD8186 only: 11 (55.0) n (%)
  Any AE leading to discontinuation of AZD8186: 1 (5.0) n (%)
  Any AE leading to dose modification of AZD8186: 0 n (%)
  Any SAE (including deaths): 4 (20.0) n (%)
  Any SAE (including deaths), causally related to AZD8186 only: 2 (10.0) n (%)
  Any SAE causing discontinuation of AZD8186: 0 n (%)
  Any SAE causing discontinuation of AZD8186, causally related to AZD8186 only: 0 n (%)
  Any grade ≥3 AE: 8 (40.0) n (%)
  Any grade ≥3 AE causally related to AZD8186 only: 3 (15.0) n (%)
  Death: 0 n (%)
  Death causally related to AZD8186 only: 0 n (%)
  Dose interruption of AZD8186, patients: 35.0%
  Dose reduction of AZD8186, patients: No dose reductions
[1]; dose finding
  Anemia, grade ≥3 causally related AE, patients: 4.8%
  Any AE: 63 (100.0) n (%)
  Any AE causally related to AZD8186 only: 55 (87.3) n (%)
  Any AE leading to discontinuation of AZD8186: 11 (17.5) n (%)
  Any AE leading to dose modification of AZD8186: 10 (15.9) n (%)
  Any SAE (including deaths): 23 (36.5) n (%)
  Any SAE (including deaths), causally related to AZD8186 only: 10 (15.9) n (%)
  Any SAE causing discontinuation of AZD8186: 6 (9.5) n (%)
  Any SAE causing discontinuation of AZD8186, causally related to AZD8186 only: 5 (7.9) n (%)
  Any grade ≥3 AE: 39 (61.9) n (%)
  Any grade ≥3 AE causally related to AZD8186 only: 20 (31.7) n (%)
  Aspartate aminotransferase increase, grade ≥3 causally related AE, patients: 4.8%
  Colitis, grade ≥3 causally related AE, patients: 4.8%
  Death: 0 n (%)
  Death causally related to AZD8186 only: 0 n (%)
  Diarrhea, AE causally related to AZD8186, patients: 41.3%
  Fatigue, AE causally related to AZD8186, patients: 22.2%
  Hypophosphatemia, grade ≥3 causally related AE, patients: 4.8%
  Maculo-papular rash, grade ≥3 causally related AE, patients: 4.8%
  Nausea, AE causally related to AZD8186, patients: 27.0%
  Vomiting, AE causally related to AZD8186, patients: 23.8%
[1]; dose finding, whole arm
  Dose interruption of AZD8186, patients: 49.2%
  Dose interruption of AZD8186 related to AEs, patients: 38.1%
  Dose reduction of AZD8186, patients: 17.5%
[1]; monotherapy dose expansion, 60-mg BID (5:2) and 120-mg BID (continuous)
  Tolerability: well tolerated
[1]; monotherapy dose finding, 53 evaluable for DLTs
  Patients who experienced a DLT: 7.5%
[2]; human, plasma, oral, terminal elimination half-life, overall range, after a single dose
  half-life: 1.4 to 13.8 h
[2]; in vivo
  Effect on the PK of abiraterone acetate: little effect
[2]; single- and multiple-dose administration
  Cmax and AUC versus dose: dose proportional; also recorded: increased with dose
[3]
  pAKT (S473), pAKT (T308), and pGSK3β in platelet-rich plasma: Substantial reductions
pAKT (S473) and pPRAS40
  Patients with substantial reduction in pAKT (S473) membrane fraction: all six patients
  Patients with substantial reduction in pPRAS40: five of the six patients
Advanced solid tumors; dose finding
  Duration of RECIST 1.1 partial response: 372 days
Advanced solid tumors; [6]
  RECIST 1.1 best objective response stable disease, patients: 38.9%
  RECIST 1.1 disease progression, patients: 55.6%
Advanced solid tumors; non-prostate cancer, dose finding (120-mg BID; 2:5)
  RECIST 1.1 confirmed partial response, patients: 5.6%
Advanced solid tumors; prostate cancer, dose expansion
  RECIST 1.1 disease progression, patients: 25.0%
Advanced solid tumors; prostate cancer, dose finding
  RECIST 1.1 best objective response stable disease, patients: 37.5%
  RECIST 1.1 disease progression, patients: 62.5%
PI3Kβ
  IC50: 4 nM

## CNC(=O)c1cccc(-c2ccc3c(N4CCOC[C@@H]4C)nc(N4CCOC[C@@H]4C)nc3n2)c1 [Vistusertib, vistusertib, reference compound]
[1]; [5]
  Dose interruption of the combination partner, patients: 60.0%
  Dose reduction of the combination partner, patients: 23.3%
[2]
  Effect of the combination partner on the PK of AZD8186 (Cmax, AUC): not affected

## C[C@]12C=CC(=O)C=C1CC[C@@H]1[C@@H]2C(=O)C[C@@]2(C)[C@H]1CC[C@]2(O)C(=O)CO [prednisone, reference compound]
[1]; [4]
  Dose interruption of the combination partner, patients: 77.8%
  Dose reduction of the combination partner, patients: 22.2%
[1]; [5]
  Dose interruption of the combination partner, patients: 56.3%
  Dose reduction of the combination partner, patients: 18.8%
